{"source": "ChEMBL document CHEMBL5303300", "about": "“EUbOPEN Chemogenomics Library - Multiplex” (2023)", "key": {"Fibroblast": {"tested_on": "Fibroblast", "assay": "Multiplex assay against human fibroblast", "format": "toxicity, cell-based", "details": "number of replicates 2", "procedure,_shortened": "(§1)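 Hoechst33342, BioTracker Green Microtubule Cytoskeleton Dye, MitoTracker Red and Annexin V Alexa Fluor 680 were added to live cells at seeding, and imaging on a CQ1 microscope at 37°C and 5% CO2 followed compound addition. Gating by CellPathfinder machine learning separated cells into Hoechst high-intensity objects or normal cells, then normal cells into healthy, pyknosed or fragmented nuclei, then pyknosed cells into mitotic or apoptotic. Per cents of healthy-nucleus cells are reported for the tubulin, mitochondrial-mass and membrane-permeability phenotypes.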"}, "HEK-293T": {"tested_on": "HEK-293T", "assay": "Multiplex assay against HEK293T", "format": "toxicity, cell-based", "details": "human, number of replicates 2", "procedure,_shortened": "as §1"}, "[1]": {"details": "24 h, 10 µM, compound concentration 10 uM"}, "[2]": {"details": "48 h, 1 µM, compound concentration 1 uM"}, "[3]": {"details": "48 h, 10 µM, compound concentration 10 uM"}, "[4]": {"details": "12 h, 1 µM, compound concentration 1 uM"}, "[5]": {"details": "12 h, 10 µM, compound concentration 10 uM"}, "[6]": {"details": "24 h, 1 µM, compound concentration 1 uM"}}, "note": "“And” between values parts separate entries of the source, which are not always exact repeats. Equal values may be shown once."}
{"smiles": "N[C@@H]1c2cccnc2[C@H](OC(=O)N2CCC(n3c(=O)[nH]c4ncccc43)CC2)CC[C@H]1c1cccc(F)c1F", "note": "[RIMEGEPANT]", "values": [{"measurement": "Population Hoechst High Intensity Objects (%)", "setting": "Fibroblast; [1]", "result": 0, "unit": "%"}, {"measurement": "Population Membrane Permeable-Phenotype (%)", "setting": "Fibroblast; [1]", "result": "7% and 6%"}, {"measurement": "Population Mitochondria Different-Phenotype (%)", "setting": "Fibroblast; [1]", "result": "3% and 5%"}, {"measurement": "Population Mitotic Cells (%)", "setting": "Fibroblast; [1]", "result": "52% and 35%"}, {"measurement": "Population Normal (%)", "setting": "Fibroblast; [1]", "result": "100% and 99%"}, {"measurement": "Population Pyknosed Nuclei (%)", "setting": "Fibroblast; [1]", "result": "9% and 7%"}, {"measurement": "Population Tubulin-Different-Phenotype (%)", "setting": "Fibroblast; [1]", "result": "50% and 36%"}, {"measurement": "Total Cell Count", "setting": "Fibroblast; [1]", "result": "199 and 236"}, {"measurement": "Population Apoptotic (%)", "setting": "Fibroblast; [2]", "result": "65% and 48%"}, {"measurement": "Population Fragmented Nuclei (%)", "setting": "Fibroblast; [2]", "result": "8% and 21%"}, {"measurement": "Population Healthy Nuclei (%)", "setting": "Fibroblast; [2]", "result": "75% and 65%"}, {"measurement": "Population Hoechst High Intensity Objects (%)", "setting": "Fibroblast; [2]", "result": "0% and 1%"}, {"measurement": "Population Membrane Permeable-Phenotype (%)", "setting": "Fibroblast; [2]", "result": "4% and 2%"}, {"measurement": "Population Mitochondria Different-Phenotype (%)", "setting": "Fibroblast; [2]", "result": 1, "unit": "%"}, {"measurement": "Population Mitotic Cells (%)", "setting": "Fibroblast; [2]", "result": "35% and 51%"}, {"measurement": "Population Normal (%)", "setting": "Fibroblast; [2]", "result": "100% and 98%"}, {"measurement": "Population Pyknosed Nuclei (%)", "setting": "Fibroblast; [2]", "result": "16% and 12%"}, {"measurement": "Population Tubulin-Different-Phenotype (%)", "setting": "Fibroblast; [2]", "result": "6% and 10%"}, {"measurement": "Total Cell Count", "setting": "Fibroblast; [2]", "result": "125 and 227"}, {"measurement": "Population Apoptotic (%)", "setting": "Fibroblast; [3]", "result": "77% and 47%"}, {"measurement": "Population Fragmented Nuclei (%)", "setting": "Fibroblast; [3]", "result": "14% and 13%"}, {"measurement": "Population Healthy Nuclei (%)", "setting": "Fibroblast; [3]", "result": "81% and 78%"}, {"measurement": "Population Hoechst High Intensity Objects (%)", "setting": "Fibroblast; [3]", "result": 0, "unit": "%"}, {"measurement": "Population Membrane Permeable-Phenotype (%)", "setting": "Fibroblast; [3]", "result": "1% and 5%"}, {"measurement": "Population Mitochondria Different-Phenotype (%)", "setting": "Fibroblast; [3]", "result": "1% and 0%"}, {"measurement": "Population Mitotic Cells (%)", "setting": "Fibroblast; [3]", "result": "22% and 52%"}, {"measurement": "Population Normal (%)", "setting": "Fibroblast; [3]", "result": "99% and 100%"}, {"measurement": "Population Pyknosed Nuclei (%)", "setting": "Fibroblast; [3]", "result": "4% and 7%"}, {"measurement": "Population Tubulin-Different-Phenotype (%)", "setting": "Fibroblast; [3]", "result": "37% and 16%"}, {"measurement": "Total Cell Count", "setting": "Fibroblast; [3]", "result": "205 and 225"}, {"measurement": "Population Apoptotic (%)", "setting": "HEK-293T; [4]", "result": "64% and 44%"}, {"measurement": "Population Fragmented Nuclei (%)", "setting": "HEK-293T; [4]", "result": "4% and 5%"}, {"measurement": "Population Healthy Nuclei (%)", "setting": "HEK-293T; [4]", "result": "78% and 83%"}, {"measurement": "Population Hoechst High Intensity Objects (%)", "setting": "HEK-293T; [4]", "result": "14% and 10%"}, {"measurement": "Population Membrane Permeable-Phenotype (%)", "setting": "HEK-293T; [4]", "result": "3% and 1%"}, {"measurement": "Population Mitochondria Different-Phenotype (%)", "setting": "HEK-293T; [4]", "result": "18% and 17%"}, {"measurement": "Population Mitotic Cells (%)", "setting": "HEK-293T; [4]", "result": "35% and 55%"}, {"measurement": "Population Normal (%)", "setting": "HEK-293T; [4]", "result": "85% and 89%"}, {"measurement": "Population Pyknosed Nuclei (%)", "setting": "HEK-293T; [4]", "result": "17% and 10%"}, {"measurement": "Population Tubulin-Different-Phenotype (%)", "setting": "HEK-293T; [4]", "result": 47, "unit": "%"}, {"measurement": "Total Cell Count", "setting": "HEK-293T; [4]", "result": "573 and 694"}, {"measurement": "Population Apoptotic (%)", "setting": "HEK-293T; [5]", "result": "40% and 46%"}, {"measurement": "Population Fragmented Nuclei (%)", "setting": "HEK-293T; [5]", "result": 4, "unit": "%"}, {"measurement": "Population Healthy Nuclei (%)", "setting": "HEK-293T; [5]", "result": "83% and 84%"}, {"measurement": "Population Hoechst High Intensity Objects (%)", "setting": "HEK-293T; [5]", "result": "5% and 6%"}, {"measurement": "Population Membrane Permeable-Phenotype (%)", "setting": "HEK-293T; [5]", "result": "1% and 4%"}, {"measurement": "Population Mitochondria Different-Phenotype (%)", "setting": "HEK-293T; [5]", "result": "49% and 18%"}, {"measurement": "Population Mitotic Cells (%)", "setting": "HEK-293T; [5]", "result": "60% and 53%"}, {"measurement": "Population Normal (%)", "setting": "HEK-293T; [5]", "result": "94% and 93%"}, {"measurement": "Population Pyknosed Nuclei (%)", "setting": "HEK-293T; [5]", "result": "12% and 11%"}, {"measurement": "Population Tubulin-Different-Phenotype (%)", "setting": "HEK-293T; [5]", "result": "98% and 82%"}, {"measurement": "Total Cell Count", "setting": "HEK-293T; [5]", "result": "526 and 617"}, {"measurement": "Population Apoptotic (%)", "setting": "HEK-293T; [6]", "result": "56% and 37%"}, {"measurement": "Population Fragmented Nuclei (%)", "setting": "HEK-293T; [6]", "result": "7% and 6%"}, {"measurement": "Population Healthy Nuclei (%)", "setting": "HEK-293T; [6]", "result": "75% and 85%"}, {"measurement": "Population Hoechst High Intensity Objects (%)", "setting": "HEK-293T; [6]", "result": "11% and 8%"}, {"measurement": "Population Membrane Permeable-Phenotype (%)", "setting": "HEK-293T; [6]", "result": "0% and 1%"}, {"measurement": "Population Mitochondria Different-Phenotype (%)", "setting": "HEK-293T; [6]", "result": "5% and 4%"}, {"measurement": "Population Mitotic Cells (%)", "setting": "HEK-293T; [6]", "result": "43% and 62%"}, {"measurement": "Population Normal (%)", "setting": "HEK-293T; [6]", "result": "88% and 91%"}, {"measurement": "Population Pyknosed Nuclei (%)", "setting": "HEK-293T; [6]", "result": "17% and 7%"}, {"measurement": "Population Tubulin-Different-Phenotype (%)", "setting": "HEK-293T; [6]", "result": "18% and 20%"}, {"measurement": "Total Cell Count", "setting": "HEK-293T; [6]", "result": "820 and 1035"}, {"measurement": "Population Apoptotic (%)", "setting": "HEK-293T; [1]", "result": "48% and 36%"}, {"measurement": "Population Fragmented Nuclei (%)", "setting": "HEK-293T; [1]", "result": "9% and 8%"}, {"measurement": "Population Healthy Nuclei (%)", "setting": "HEK-293T; [1]", "result": "84% and 83%"}, {"measurement": "Population Hoechst High Intensity Objects (%)", "setting": "HEK-293T; [1]", "result": 8, "unit": "%"}, {"measurement": "Population Membrane Permeable-Phenotype (%)", "setting": "HEK-293T; [1]", "result": "5% and 2%"}, {"measurement": "Population Mitotic Cells (%)", "setting": "HEK-293T; [1]", "result": "51% and 63%"}, {"measurement": "Population Normal (%)", "setting": "HEK-293T; [1]", "result": 91, "unit": "%"}, {"measurement": "Population Pyknosed Nuclei (%)", "setting": "HEK-293T; [1]", "result": "6% and 7%"}, {"measurement": "Population Tubulin-Different-Phenotype (%)", "setting": "HEK-293T; [1]", "result": "91% and 67%"}, {"measurement": "Total Cell Count", "setting": "HEK-293T; [1]", "result": "709 and 978"}, {"measurement": "Population Apoptotic (%)", "setting": "HEK-293T; [2]", "result": "26% and 9%"}, {"measurement": "Population Fragmented Nuclei (%)", "setting": "HEK-293T; [2]", "result": "12% and 16%"}, {"measurement": "Population Healthy Nuclei (%)", "setting": "HEK-293T; [2]", "result": "82% and 80%"}, {"measurement": "Population Hoechst High Intensity Objects (%)", "setting": "HEK-293T; [2]", "result": "7% and 8%"}, {"measurement": "Population Membrane Permeable-Phenotype (%)", "setting": "HEK-293T; [2]", "result": "4% and 5%"}, {"measurement": "Population Mitochondria Different-Phenotype (%)", "setting": "HEK-293T; [2]", "result": 0, "unit": "%"}, {"measurement": "Population Mitotic Cells (%)", "setting": "HEK-293T; [2]", "result": "73% and 90%"}, {"measurement": "Population Normal (%)", "setting": "HEK-293T; [2]", "result": "92% and 91%"}, {"measurement": "Population Pyknosed Nuclei (%)", "setting": "HEK-293T; [2]", "result": "4% and 2%"}, {"measurement": "Population Tubulin-Different-Phenotype (%)", "setting": "HEK-293T; [2]", "result": "7% and 8%"}, {"measurement": "Total Cell Count", "setting": "HEK-293T; [2]", "result": "2054 and 2768"}, {"measurement": "Population Apoptotic (%)", "setting": "HEK-293T; [3]", "result": "34% and 14%"}, {"measurement": "Population Fragmented Nuclei (%)", "setting": "HEK-293T; [3]", "result": 14, "unit": "%"}, {"measurement": "Population Healthy Nuclei (%)", "setting": "HEK-293T; [3]", "result": 82, "unit": "%"}, {"measurement": "Population Hoechst High Intensity Objects (%)", "setting": "HEK-293T; [3]", "result": "8% and 10%"}, {"measurement": "Population Membrane Permeable-Phenotype (%)", "setting": "HEK-293T; [3]", "result": 6, "unit": "%"}, {"measurement": "Population Mitochondria Different-Phenotype (%)", "setting": "HEK-293T; [3]", "result": "9% and 1%"}, {"measurement": "Population Mitotic Cells (%)", "setting": "HEK-293T; [3]", "result": "65% and 85%"}, {"measurement": "Population Normal (%)", "setting": "HEK-293T; [3]", "result": "91% and 89%"}, {"measurement": "Population Pyknosed Nuclei (%)", "setting": "HEK-293T; [3]", "result": "2% and 3%"}, {"measurement": "Population Tubulin-Different-Phenotype (%)", "setting": "HEK-293T; [3]", "result": "83% and 44%"}, {"measurement": "Total Cell Count", "setting": "HEK-293T; [3]", "result": "1243 and 2004"}]}
